Results taken from publication PMC11152975 (International Journal of Pharmaceutics: X, 2024).
Where two headings read alike, the source gives them in different places.

What was measured:
[1] = low solubility and low permeability; cited from earlier work
[2] = test system: MCF-7 human breast cancer cells; assay: In vitro cytotoxicity, MTT assay; assay type: cell-based; conditions: read-out: mean IC50
How it was run: (§1)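 Cells kept in phenol red-free DMEM with 10% FBS, L-glutamine and antibiotics at 37 °C, 5% CO2, then seeded in 96-well plates. They were exposed to a range of test compound concentrations (free drug in DMSO or micellar formulations) for 24, 48 or 72 h. Next, 0.5 mg/mL MTT for 2 h, absorbance read at 550 nm. Viability expressed as % of untreated control wells.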

[3] = test system: MDA-MB-231 human breast cancer cells; assay: In vitro cytotoxicity, MTT assay; assay type: cell-based; conditions: read-out: mean IC50
How it was run: as §1

[4] = target: T1, bovine serum albumin (BSA) (Bos taurus, UniProt P02769); conditions: ref Liu et al., 2005; cited from earlier work
[5] = target: T1, bovine serum albumin (BSA); assay: Protein adsorption to micelles: incubation with BSA, DLS and TEM; assay type: physicochemical
How it was run: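 Drug-loaded micelles were incubated with 45 mg/mL bovine serum albumin in 0.01 M PBS (pH 7.4) at 37 °C for 8 h, with BSA alone and micelles alone incubated in PBS as controls. Hydrodynamic size and polydispersity were read by DLS (n = 3, mean ± SD). For TEM, samples settled 20 s on carbon-coated grids and were negatively stained with 2% phosphotungstic acid in PBS, pH 7.0.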

T1 sequence (P02769 25-607): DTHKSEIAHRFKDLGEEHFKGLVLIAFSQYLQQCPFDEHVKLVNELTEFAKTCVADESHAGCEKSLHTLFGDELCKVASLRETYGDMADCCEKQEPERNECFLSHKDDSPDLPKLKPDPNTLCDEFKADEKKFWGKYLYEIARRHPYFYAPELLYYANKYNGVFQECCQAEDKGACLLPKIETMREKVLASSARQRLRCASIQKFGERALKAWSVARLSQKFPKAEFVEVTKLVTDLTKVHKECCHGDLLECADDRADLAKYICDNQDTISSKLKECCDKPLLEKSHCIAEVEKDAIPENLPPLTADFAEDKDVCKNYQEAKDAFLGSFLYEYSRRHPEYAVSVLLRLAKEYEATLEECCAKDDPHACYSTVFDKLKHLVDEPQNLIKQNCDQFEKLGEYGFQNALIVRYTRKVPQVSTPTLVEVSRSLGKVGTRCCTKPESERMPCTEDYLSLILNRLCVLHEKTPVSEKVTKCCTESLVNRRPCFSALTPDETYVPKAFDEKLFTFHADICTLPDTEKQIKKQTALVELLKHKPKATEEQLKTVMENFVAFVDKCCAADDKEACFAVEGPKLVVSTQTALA

In the case of `CC(=O)O[C@H]1C(=O)[C@@]2(C)[C@H]([C@H](OC(=O)c3ccccc3)[C@]3(O)C[C@H](OC(=O)[C@H](O)[C@@H](NC(=O)c4ccccc4)c4ccccc4)C(C)=C1C3(C)C)[C@]1(OC(C)=O)CO[C@@H]1C[C@@H]2O` [Free PTX (in DMSO), Paclitaxel], the “biopharmaceutical classification system (BCS) class” value [1] is given as “class IV”, the IC50 ([2]; MCF7, 24 h) is given as > 1000 nM and the IC50 ([2]; MCF7, 48 h) is given as 384 nM. For the same molecule, the IC50 ([2]; MCF7, 72 h) was 297 nM, the IC50 ([3]; MDA-MB-231, 24 h) was 21.6 nM and the IC50 ([3]; MDA-MB-231, 48 h) was 10.8 nM. For the same molecule, the IC50 ([3]; MDA-MB-231, 72 h) was 9.7 nM.

For bovine serum albumin [BSA], the hydrodynamic diameter [4] is listed as 7.9 ± 0.4 nm, the “Size (hydrodynamic)” value ([5]; 8-h incubation at 37 °C in 0.01 M PBS pH 7.4, sample alone) is listed as 8.2 ± 0.1 nm and the Polydispersity ([5]; 8-h incubation at 37 °C in PBS, sample alone) is listed as 0.236 ± 0.019.
